# Source: ChEMBL document CHEMBL3421570, “Combinatorial Libraries As a Tool for the Discovery of Novel, Broad-Spectrum Antibacterial Agents Targeting the ESKAPE Pathogens” (J Med Chem, 2015)
# The source made the active and inactive calls. The calls are words filed in the database; no cut-off is given here.
# Key:
# [1] = test system: Enterobacter cloacae; experiment: Bactericidal activity against Enterobacter cloacae after 24 hrs; format: functional
# [2] = test system: Enterococcus faecium; experiment: Induction of spontaneous mutation in Enterococcus faecium at 2 to 10 MIC; format: functional, organism-based
# [3] = Selectivity index, ratio of IC50 for human A549 cells to MIC for Enterobacter cloacae
# [4] = test system: Enterobacter cloacae; experiment: Ratio of MIC for Enterobacter cloacae measured after 8 cycle passage to MIC for wild type Enterobacter cloacae; format: functional
# [5] = test system: Acinetobacter baumannii; experiment: Induction of spontaneous mutation in Acinetobacter baumannii at 2 to 10 MIC; format: functional, organism-based
# [6] = Selectivity index, ratio of IC50 for human A549 cells to MIC for Enterococcus faecium
# [7] = Induction of hemolysis in human RBC at 10 uM incubated for 15 mins; format: cell-based, Erythrocyte; conditions: red blood cells, read-out: Activity
# Procedure, shortened: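 Human RBCs from whole blood, resuspended 20% v/v in HA buffer (NaCl, CaCl2), compound 10 μM, 15 min at 37°C. Centrifuged 5,500 g for 1 min, supernatant OD543 read. Percent hemolysis against DMF vehicle (0%) and 1.0% Triton X-100 (100%); triplicate.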
# [8] = test system: Klebsiella pneumoniae; experiment: Antimicrobial activity against Klebsiella pneumoniae assessed as inhibition of microbial growth at 45 uM after 24 hrs; format: functional, organism-based
# Procedure, shortened: (§1)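 Broth microdilution single-concentration read: overnight cultures diluted 1:1000, compound in DMF (≤2.0%) added, 37°C for 24 h, growth inhibition scored visually by lack of turbidity; triplicate. Gram-positives grown in TSB, Gram-negatives in LB.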
# [9] = test system: Enterobacter cloacae; experiment: Antibiofilm activity against Enterobacter cloacae incubated for 24 hrs followed by biofilm resuspension in PBS and measured after 24 hrs; format: functional
# Procedure, shortened: (§2)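 Biofilms grown 24 h in 96-well plates from overnight cultures standardized to OD600 0.5 in fresh medium (human serum only for S. aureus; TSB for Gram-positives, LB for Gram-negatives). Medium then replaced with fresh medium containing a concentration range above and below MIC, 37°C overnight. After 24 h biofilm resuspended in PBS, serially diluted, plated in duplicate, CFU counted after 24 h at 37°C. Activity relative to untreated; three technical replicates; MBEC50 reported.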
# [10] = test system: Staphylococcus aureus; experiment: Bactericidal activity against methicillin-resistant Staphylococcus aureus at MIC measured after drug wash out after 120 mins by time kill assay; format: functional
# Procedure, shortened: (§3)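 MRSA from stationary phase was regrown 3 h in TSB and seeded at OD600 0.5. […] After 120 min, cells were centrifuged and washed, serially diluted and plated for CFU. Percent recovery is relative to no-drug controls.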
# [11] = test system: Acinetobacter baumannii; experiment: Antimicrobial activity against Acinetobacter baumannii assessed as inhibition of microbial growth after 24 hrs; format: functional
# Procedure, shortened: (§4)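 Broth microdilution against multidrug-resistant clinical ESKAPE isolates. Overnight cultures (TSB for Gram-positives, LB for Gram-negatives) diluted 1:1000 in fresh medium, compound in DMF (≤2.0% DMF) added at decreasing concentrations, 37°C.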
# [12] = test system: Staphylococcus aureus; experiment: Antimicrobial activity against Staphylococcus aureus assessed as inhibition of microbial growth at 45 uM after 24 hrs; format: functional, organism-based; procedure, shortened: as §1
# [13] = test system: Acinetobacter baumannii; experiment: Ratio of MIC for Acinetobacter baumannii measured after 8 cycle passage to MIC for wild type Acinetobacter baumannii; format: functional
# [14] = test system: Staphylococcus aureus; experiment: Bactericidal activity against methicillin-resistant Staphylococcus aureus assessed as cell survival recovery at MIC measured after drug wash out after 120 mins by time kill assay; format: functional; procedure, shortened: as §3
# [15] = Cytotoxicity against human A549 cells assessed as cell viability recovery up to 100 uM after 48 hrs by MTT assay; format: cell-based; conditions: read-out: Activity
# Procedure, shortened: (§5)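 A549 cells grown in F-12K with L-glutamine, 10% FBS, 1% penicillin-streptomycin, seeded at 1.0 × 10^5 ml−1, allowed to adhere 24 h (37°C, 5% CO2), then exposed to compound in 45% w/v (2-hydroxypropyl)-β-cyclodextrin vehicle for 48 h. MTT 4 h, formazan solubilized in DMSO, absorbance 540 nm. Percent recovery versus vehicle-only; IC50 derived; at least three independent experiments.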
# [16] = test system: Pseudomonas aeruginosa; experiment: Induction of spontaneous mutation in Pseudomonas aeruginosa at 2 to 10 MIC; format: functional, organism-based; conditions: 2 to 10 x MIC
# [17] = test system: Staphylococcus aureus; experiment: Induction of spontaneous mutation in Staphylococcus aureus at 2 to 10 MIC; format: functional, organism-based
# [18] = test system: Enterococcus faecium; experiment: Antibiofilm activity against Enterococcus faecium incubated for 24 hrs followed by biofilm resuspension in PBS and measured after 24 hrs; format: functional; procedure, shortened: as §2
# [19] = test system: Staphylococcus aureus; experiment: Antimicrobial activity against Staphylococcus aureus assessed as inhibition of microbial growth after 24 hrs; format: functional; procedure, shortened: as §4
# [20] = test system: Enterobacter cloacae; experiment: Antimicrobial activity against Enterobacter cloacae assessed as inhibition of microbial growth at 45 uM after 24 hrs; format: functional, organism-based; procedure, shortened: as §1
# [21] = test system: Pseudomonas aeruginosa; experiment: Antimicrobial activity against Pseudomonas aeruginosa assessed as inhibition of microbial growth at 45 uM after 24 hrs; format: functional, organism-based; procedure, shortened: as §1
# [22] = test system: Enterococcus faecium; experiment: Antimicrobial activity against Enterococcus faecium assessed as inhibition of microbial growth at 45 uM after 24 hrs; format: functional, organism-based; procedure, shortened: as §1
# [23] = test system: Pseudomonas aeruginosa; experiment: Antimicrobial activity against Pseudomonas aeruginosa assessed as inhibition of microbial growth after 24 hrs; format: functional; procedure, shortened: as §4
# [24] = Selectivity index, ratio of IC50 for human A549 cells to MIC for Klebsiella pneumoniae
# [25] = Selectivity index, ratio of IC50 for human A549 cells to MIC for Staphylococcus aureus
# [26] = Selectivity index, ratio of IC50 for human A549 cells to MIC for Pseudomonas aeruginosa
# [27] = test system: Klebsiella pneumoniae; experiment: Induction of spontaneous mutation in Klebsiella pneumoniae at 2 to 10 MIC; format: functional, organism-based
# [28] = test system: Enterococcus faecium; experiment: Antimicrobial activity against Enterococcus faecium assessed as inhibition of microbial growth after 24 hrs; format: functional; procedure, shortened: as §4
# [29] = test system: Staphylococcus aureus; experiment: Ratio of MIC for Staphylococcus aureus measured after 8 cycle passage to MIC for wild type Staphylococcus aureus; format: functional
# [30] = test system: Pseudomonas aeruginosa; experiment: Antibiofilm activity against Pseudomonas aeruginosa incubated for 24 hrs followed by biofilm resuspension in PBS and measured after 24 hrs; format: functional; procedure, shortened: as §2
# [31] = Cytotoxicity against human A549 cells assessed as cell viability recovery at 225 uM after 48 hrs by MTT assay; format: cell-based; conditions: read-out: Activity; procedure, shortened: as §5
# [32] = test system: Pseudomonas aeruginosa; experiment: Bactericidal activity against Pseudomonas aeruginosa after 24 hrs; format: functional
# [33] = test system: Acinetobacter baumannii; experiment: Bactericidal activity against Acinetobacter baumannii after 24 hrs; format: functional
# [34] = test system: Enterococcus faecium; experiment: Bactericidal activity against Enterococcus faecium after 24 hrs; format: functional
# [35] = test system: Klebsiella pneumoniae; experiment: Bactericidal activity against Klebsiella pneumoniae after 24 hrs; format: functional
# [36] = test system: Staphylococcus aureus; experiment: Antibiofilm activity against Staphylococcus aureus incubated for 24 hrs followed by biofilm resuspension in PBS and measured after 24 hrs; format: functional; procedure, shortened: as §2
# [37] = test system: Acinetobacter baumannii; experiment: Antibiofilm activity against Acinetobacter baumannii incubated for 24 hrs followed by biofilm resuspension in PBS and measured after 24 hrs; format: functional; procedure, shortened: as §2
# [38] = test system: Staphylococcus aureus; experiment: Effect on bacterial density of methicillin-resistant Staphylococcus aureus at MIC measured over 2 hrs period by time kill assay; format: functional, organism-based
# [39] = test system: A549; experiment: Cytotoxicity against human A549 cells after 48 hrs by MTT assay; format: cell-based; conditions: A549, 48 h; procedure, shortened: as §5
# [40] = Selectivity index, ratio of IC50 for human A549 cells to MIC for Acinetobacter baumannii
# [41] = test system: Klebsiella pneumoniae; experiment: Antibiofilm activity against Klebsiella pneumoniae incubated for 24 hrs followed by biofilm resuspension in PBS and measured after 24 hrs; format: functional; procedure, shortened: as §2
# [42] = test system: Enterobacter cloacae; experiment: Induction of spontaneous mutation in Enterobacter cloacae at 2 to 10 MIC; format: functional, organism-based
# [43] = test system: Enterobacter cloacae; experiment: Antimicrobial activity against Enterobacter cloacae assessed as inhibition of microbial growth after 24 hrs; format: functional; procedure, shortened: as §4
# [44] = test system: Acinetobacter baumannii; experiment: Antimicrobial activity against Acinetobacter baumannii assessed as inhibition of microbial growth at 45 uM after 24 hrs; format: functional, organism-based; procedure, shortened: as §1
# [45] = test system: Klebsiella pneumoniae; experiment: Antimicrobial activity against Klebsiella pneumoniae assessed as inhibition of microbial growth after 24 hrs; format: functional; procedure, shortened: as §4
# [46] = test system: Klebsiella pneumoniae; experiment: Ratio of MIC for Klebsiella pneumoniae measured after 8 cycle passage to MIC for wild type Klebsiella pneumoniae; format: functional
# [47] = test system: Staphylococcus aureus; experiment: Antimicrobial activity against Staphylococcus aureus USA300 strain FPR3757 infected in mouse model of lethal peritonitis assessed as mouse survival at 2 uM, im dosed 1 hr post infection and measured after 5 days post infection; format: functional, organism-based
# Procedure, shortened: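 Mice, six per group, infected i.p. with 1 × 10^8 CFU ml−1 S. aureus USA300 FPR3757 in PBS with 5% mucin. Compound given i.m. at 2 μM 1 h later; vehicle 45% w/v (2-hydroxypropyl)-β-cyclodextrin in water i.v.; vancomycin i.v. as control. Monitored twice daily for 5 days, pre-moribund animals euthanized. Survival compared by log-rank test.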
smiles,measurement,setting,value
CCCC[C@H]1CN(CCCC[C@H]2CNC(=N)N2CCc2cccc(C(F)(F)F)c2)C(=N)N1CCCCC1CCCCC1,MBC90,[1],4.1 µM
same,Activity,[2],inactive
same,Selectivity Index,[3],82
same,Ratio,[4],<=8
same,Activity,[5],inactive
same,Selectivity Index,[6],82
same,"hemolysis at 0.25 h, 10 µM",[7],0.34%
same,growth inhibition (GI),[8],Active
same,MBEC50,[9],13 µM
same,fold change (FC),[10],2.5
same,MIC,[11],1.5 µM
same,growth inhibition (GI),[12],Active
same,Ratio,[13],<=8
same,Survival,[14],0.2%
same,viability at 48 h,[15],> 65%
same,Activity,[16],inactive
same,Activity,[17],inactive
same,MBEC50,[18],29 µM
same,MIC,[19],1.5 µM
same,growth inhibition (GI),[20],Active
same,growth inhibition (GI),[21],Active
same,growth inhibition (GI),[22],Active
same,MIC,[23],1.5 µM
same,Selectivity Index,[24],82
same,Selectivity Index,[25],82
same,Selectivity Index,[26],82
same,Activity,[27],inactive
same,MIC,[28],1.5 µM
same,Ratio,[29],2
same,MBEC50,[30],31 µM
same,"viability at 48 h, 225 µM",[31],> 50%
same,MBC90,[32],2.3 µM
same,MBC90,[33],2.8 µM
same,MBC90,[34],1.7 µM
same,MBC90,[35],4 µM
same,MBEC50,[36],2.2 µM
same,MBEC50,[37],16 µM
same,Activity,[38],inactive
same,IC50,[39],125 µM
same,Selectivity Index,[40],82
same,MBEC50,[41],4.7 µM
same,Activity,[42],inactive
same,MIC,[43],1.5 µM
same,growth inhibition (GI),[44],Active
same,MIC,[45],1.5 µM
same,Ratio,[46],<=8
same,Activity,[47],Active
